Most compounds without a hit are left out; they make up all but 2.1% or so of the library.
LMPTP block: LMPTP (human) inhibition; actives 0.22% (n = 360,000); inhibition, % at 20 µM; recombinant LMPTP-A, OMFP fluorogenic substrate, fluorescence intensity; P24666;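 active = compounds that cut the enzyme signal by at least half of the control window in the single-dose screen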;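 also: plate controls were DMSO wells with enzyme plus substrate for no effect and substrate without enzyme for full effect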
Target sequence (P24666 whole entry, looked up): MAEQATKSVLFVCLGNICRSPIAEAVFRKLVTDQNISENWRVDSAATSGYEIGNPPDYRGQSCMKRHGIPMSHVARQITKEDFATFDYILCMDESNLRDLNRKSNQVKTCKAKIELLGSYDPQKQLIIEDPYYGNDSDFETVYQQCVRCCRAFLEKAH
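Material: LMPTP-A; amount: 0.625 nM enzyme; doses: single 20 µM dose; times: reaction 50 min, room temperature, dark; technique: fluorescence intensity of OMFP turnover product; benchmarks: no-enzyme and uninhibited controls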
SUMO1-SIM PPI: modulators of human SUMO1-mediated protein-protein interactions. P63165. SUMO1 binding to a labelled peptide, TR-FRET, 1 h. inhibition, % at 20 µM. actives 0.33% (n = 360,000). AID 602429; in the data active = inhibition above about 37%
Target sequence (P63165 whole entry, looked up): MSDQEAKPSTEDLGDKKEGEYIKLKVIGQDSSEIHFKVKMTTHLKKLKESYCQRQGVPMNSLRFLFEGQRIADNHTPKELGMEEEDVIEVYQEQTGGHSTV
GRK2 inh: inhibitors of human GRK2 displacing RNA aptamer; bead flow cytometry, FAM-aptamer displacement from GRK2; inhibition of aptamer binding, % at 10 µM; actives 0.59% (n = 330,000);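 active = inhibition of aptamer binding above 40%, roughly 3 SD of noise, on plates passing a quality check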;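 also: median bead fluorescence of bound FAM aptamer so fluorescent compounds give negative values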
Scp-1 inhibitor: Scp-1 (human) phosphatase inhibition. Q9GZU7. Recombinant Scp1, phosphopeptide, malachite green phosphate absorbance. inhibition, % at 20 µM. actives 0.88% (n = 340,000);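 active = inhibition above about 50% at 20 µM, limit read from the data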;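 also: plate controls were DMSO wells with enzyme for no effect and wells lacking enzyme for full effect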
Target sequence (Q9GZU7 76-261 limits assumed): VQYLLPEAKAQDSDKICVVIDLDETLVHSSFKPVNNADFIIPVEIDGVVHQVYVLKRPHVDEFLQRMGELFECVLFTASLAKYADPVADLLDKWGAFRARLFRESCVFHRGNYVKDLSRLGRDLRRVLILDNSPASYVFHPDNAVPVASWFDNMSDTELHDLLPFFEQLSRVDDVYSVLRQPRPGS
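Times: enzyme reaction 45 min at room temperature, colour 5 min, stabilisation 30 min. Material: SCP-1 catalytic fragment, aa 76-261. Medium: Acidic Tris acetate buffer with magnesium and detergent. Signal: colorimetric free-phosphate detection, absorbance 630 nm. Read-out basis: % inhibition of SCP-1 phosphate liberation. Reagent: Phosphorylated 17-residue peptide substrate.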
DNMT1 inh: DNMT1 (human) enzyme inhibition | DNMT1 molecular beacon, Hinp1I cleavage, fluorescence | inhibition (reported as % activation of signal), % at 10 µM | actives 0.83% (n = 360,000) | AID 588458; in the data active = inhibition above about 50%
STEP block: STEP (human) phosphatase inhibition; actives 0.25% (n = 360,000); recombinant STEP, OMFP fluorogenic substrate, fluorescence; inhibition, % at 20 µM; AID 588621;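 active = inhibition at 20 µM, scaled per plate between control wells, above about 37%, limit read from the data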;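 also: 0% = DMSO with enzyme and substrate and 100% = substrate only without enzyme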
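System: STEP phosphatase, cell-free reaction; Buffer or medium: Bis-Tris pH 6.0 buffer with DTT, detergent; Incubation: 20 min at room temperature, dark; Measured by: fluorescence, 480/540 nm.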
GRK2 inh confirm: human GRK2 inhibition confirmation, cherry pick 1. shares compounds with GRK2 inh. bead-bound GRK2, FAM-aptamer displacement, flow cytometry. aptamer displacement, % at 10 µM. actives 4% (n = 2,000). AID 504451;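 active = aptamer displacement above 40%, near three times the noise of non-fluorescent compounds, on plates passing quality checks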;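 also: negative values mostly reflect intrinsic compound fluorescence rather than true enhancement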
Aptamer quench SP: aptamer fluorescence quenching in GRK2 counter-screen; shares compounds with GRK2 inh; Carboxyfluorescein RNA aptamer on beads, flow cytometry quenching; stronger effect = lower value; fluorescence response (% of DMSO), % at 10 µM; 2,000 tested, under 10 active;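 active = compounds that quench the bead-bound fluorescent RNA probe, cutting fluorescence to under half of the solvent control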;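 also: counterscreen run without GRK2 so only probe quenching by compound is measured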
Starred values were filed as active, the others as inactive; x = not tested or not shown.

SMILES | LMPTP block | SUMO1-SIM PPI | GRK2 inh | Scp-1 inhibitor | DNMT1 inh | STEP block | GRK2 inh confirm | Aptamer quench SP
Cc1ccc(C)c(S(=O)(=O)/N=C2\C=C(NS(=O)(=O)c3ccccc3)C(=O)c3ccccc32)c1 | 2 | 9 | 0 | -2 | -12 | -2 | x | x
CCCCCC(=O)N1C[C@H](O)[C@@H](n2cc(C3CC3)nn2)C[C@@H]1c1ccc(C)cc1 | -1 | 2 | x | x | 0 | 1 | x | x
COc1cc(C)ccc1S(=O)(=O)NC(=O)C1(C)CCN1C(=O)COc1ccc(Cl)cc1 (centres undefined) | -2 | 4 | x | x | -1 | 0 | x | x
C[C@H](O)[C@@H]1CN2CCc3c([nH]c4ccccc34)[C@@H]2C[C@@H]1N(C)Cc1cc(Cl)cc(Cl)c1 | 1 | -1 | x | x | -4 | 2 | x | x
Cc1ccccc1NC(=O)CSc1nnc2ccc(-c3ccccn3)nn12 | -2 | -9 | 3 | 0 | 1 | 1 | x | x
Nc1nc2c(nc(N3CCCCC3)n2[C@@H]2O[C@H](CO)[C@@H](O)[C@H]2O)c(=O)[nH]1 | -2 | -4 | 93* | -9 | 0 | -2 | -2 | 99
Cn1cc(C(=O)OCC2CCN(CCNS(C)(=O)=O)CC2)c2ccccc21 | 0 | 5 | 0 | -11 | -1 | 3 | 0 | 96
COCCNC(=O)C1(C)CCCN(C(=O)c2ccc(C#N)cc2)C1 (centres undefined) | -2 | 4 | x | x | 2 | -2 | x | x
O=C(N=Nc1c(O)[nH]c2ccc(Cl)cc12)c1cc(-c2cccs2)nc2ccccc12 | 2 | -3 | 0 | 4 | 44 | 5 | -7 | 96
Cc1ccc(C(=O)OCC(=O)Nc2ccc3c(c2)OCCO3)cc1C | 1 | 0 | x | -6 | -3 | 0 | x | x
CCOc1ccc(NC2CCCCC2NS(=O)(=O)c2ccccc2)cc1 (centres undefined) | 0 | 6 | 49* | -3 | -1 | 0 | 1 | 94
O=C1CC(C(=O)O)C(c2ccccc2)c2ccccc21 (centres undefined) | 0 | 3 | x | -2 | 5 | -1 | x | x
COc1cc(Cc2ccc(N)c(OC)c2)ccc1N | -1 | -2 | 0 | -2 | -12 | 1 | x | x
CC(Oc1ccccc1)c1ccnn1S(C)(=O)=O (centres undefined) | 0 | -1 | 38 | -1 | 3 | 1 | 1 | 98
Cc1ccc2cc(C3C(C#N)=C(N)Oc4c3ccc3cccnc43)c(=O)[nH]c2c1 (centres undefined) | 9 | -13 | 97* | -6 | -2 | 3 | -3 | 110
N#Cc1ccc(CSc2nnc(NC(=O)c3ccc(=O)[nH]c3)s2)cc1 | 3 | 5 | 0 | -9 | -1 | 1 | x | x
CCN(CC)S(=O)(=O)c1ccc(/C=C/C(=O)OCC(=O)NCc2cccs2)cc1 | 0 | -27 | 2 | -12 | -3 | -3 | x | x
COc1cc(/C=C/C(=O)Nc2ccc3nc4n(c(=O)c3c2)CCCC4)cc(OC)c1OC | 2 | 8 | 92* | -12 | 2 | 0 | 1 | 99
CCOc1ccc(NC(=O)c2ccc(N3CC4CC(C3)c3cccc(=O)n3C4)c(N)c2)cc1 (centres undefined) | 1 | 6 | 93* | -5 | 1 | 7 | 0 | 100
Cc1ccc(-c2noc(CSc3nnc(-c4ccncc4)n3-c3ccc(C)cc3)n2)cc1 | 3 | 0 | 99* | -4 | -4 | 5 | -1 | 95
N#Cc1ccccc1OCC(=O)OCC(=O)N1CCCC1 | -1 | -4 | 0 | -8 | 0 | -4 | x | x
Cc1cc(NS(=O)(=O)c2c(C(=O)N3CCOCC3)c(C)n(C)c2C)ccc1Br | 0 | 7 | 45* | 7 | 0 | 0 | -4 | 103
CCCCc1nc2sc3c(c2c(=O)[nH]1)CCC3 | 1 | 1 | 58* | -4 | -3 | 1 | -2 | 99
Cc1ccc(NC(=O)CNC(=O)C2CCCCC2)nc1 | -1 | 3 | 63* | -5 | 2 | 1 | -1 | 105
COc1cc2c(cc1OC)CN(C(=O)CCOc1ccccc1)CC2 | 0 | -6 | 0 | -3 | -3 | 0 | x | x
SMILES | LMPTP block | SUMO1-SIM PPI | GRK2 inh | Scp-1 inhibitor | DNMT1 inh | STEP block | GRK2 inh confirm | Aptamer quench SP
CSc1ccc(CN2CCN(C(C)C)C(CCO)C2)cc1 (centres undefined) | 0 | 2 | 91* | -1 | -2 | -5 | -4 | 104
COCCCn1cc(CN2CC(N3CCSCC3)CS2(=O)=O)nn1 (centres undefined) | -1 | -3 | x | x | x | x | x | x
COc1cccc(C2c3[nH]c4ccccc4c3C[C@H]3C(=O)N(C4CCN(Cc5ccccc5)CC4)CC(=O)N23)c1 (some centres undefined) | 2 | 5 | 0 | -7 | -9 | 3 | -12 | 104
Cc1ccc(S(=O)(=O)N(C)C[C@@H]2Oc3ccc(NC(=O)Cn4cnnn4)cc3C(=O)N([C@@H](C)CO)C[C@H]2C)cc1 | 2 | 3 | 0 | -6 | -4 | 0 | x | x
CC(C)C[C@H]1CN(CCCC[C@H]2CNC(=O)C(=O)N2Cc2ccccc2)C(=O)C(=O)N1CC1CCCCC1 | -2 | 6 | x | x | x | x | x | x
COc1cc(OC)c(OC)cc1/C=N/NC(=O)CSc1ccccc1F | 0 | -11 | 90* | 2 | -1 | 0 | 4 | 95
CCOC(=O)c1c(NC(=O)N/N=C/c2ccc(O)c(OC)c2)sc(C(C)=O)c1C | x | x | 0 | x | x | x | x | x
COc1ccc(Cl)cc1C(=O)O/N=C(\N)c1ccccn1 | -1 | 3 | 0 | -6 | -6 | -1 | x | x
COc1cccc(C(C#N)NCCCNC(C#N)c2cccc(OC)c2OC)c1OC (centres undefined) | -7 | -15 | x | -5 | -4 | 2 | x | x
O=C1c2cccc3c([N+](=O)[O-])ccc(c23)C(=O)N1O | 22 | 32 | 56* | 83* | 71* | 10 | -6 | 97
Cc1cccc(-c2noc(-c3csc([C@@H]4C[C@H](O)[C@@H](CO)O4)n3)n2)c1 | -2 | 6 | x | x | 1 | 3 | x | x
Cc1ccc(S(=O)(=O)N/N=C\c2ccc(C)o2)cc1 | 0 | -4 | 0 | 28 | 35 | -5 | x | x
O=C(O)c1ccc(/C=C2\SC(=S)N(NC(=O)c3ccccc3[N+](=O)[O-])C2=O)cc1 | 1 | 4 | 47* | 5 | 0 | 5 | 1 | 101
CC(=O)c1cccc(NC(=O)c2cc(-c3ccc(F)cc3)on2)c1 | -2 | -3 | 0 | -2 | 16 | 2 | -1 | 97

Screening data: PubChem BioAssay, several laboratories
